pIC50, pKi: −log10 of the molar value. Active and inactive are the calls of the source. The calls are words filed in the database; no cut-off is given here.
Assays:
[1] = Inhibition of aspergillus niger alpha-galactosidase using 10 mM p-nitrophenyl-alpha-D-galactopyranoside as substrate
Summary of the method: (§1)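 Enzyme (0.1 U/cm3; A. niger α-galactosidase or bovine liver β-galactosidase) was preincubated with inhibitor for 1 h at 37 °C. Substrate was 10 mM p-nitrophenyl α- or β-D-galactopyranoside in 200 mM sodium acetate, reacted 10 min at 37 °C. The reaction was stopped with 200 mM borate pH 9.8 and released p-nitrophenol read at 420 nm. Ki came from Lineweaver–Burk plots; values are the average of five assays.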

[2] = Immunostimulating activity in Swiss albino mouse Splenocytes assessed as increase in ConA-induced cell proliferation at 0.5 uM after 72 hrs by MTT assay; format: functional, Splenocyte
Summary of the method: (§2)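 Swiss albino mouse splenocytes (2 × 10^6 cells/well) were treated with Con A alone or with test samples at final 0.5, 1, 2.5 and 5 μM. Con A is given as final 10 μg/mL in methods and 10 μM in text. Cells were held 72 h at 37 °C, 5% CO2, in RPMI with 10% FCS, then read by MTT. Values are % of Con A-treated cells (100%), mean ± SEM, n = 5.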

[3] = Immunostimulating activity in Swiss albino mouse Splenocytes assessed as increase in ConA-induced cell proliferation at 5 uM after 72 hrs by MTT assay; format: functional, Splenocyte; summary of the method: as §2
[4] = target: T1, Alpha-mannosidase (Canavalia ensiformis, UniProt C0HJB3); assay: Inhibition of jack bean alpha-mannosidase using 10 mM p-nitrophenyl-alpha-D-mannopyranoside as substrate
T1 sequence (C0HJB3 whole entry): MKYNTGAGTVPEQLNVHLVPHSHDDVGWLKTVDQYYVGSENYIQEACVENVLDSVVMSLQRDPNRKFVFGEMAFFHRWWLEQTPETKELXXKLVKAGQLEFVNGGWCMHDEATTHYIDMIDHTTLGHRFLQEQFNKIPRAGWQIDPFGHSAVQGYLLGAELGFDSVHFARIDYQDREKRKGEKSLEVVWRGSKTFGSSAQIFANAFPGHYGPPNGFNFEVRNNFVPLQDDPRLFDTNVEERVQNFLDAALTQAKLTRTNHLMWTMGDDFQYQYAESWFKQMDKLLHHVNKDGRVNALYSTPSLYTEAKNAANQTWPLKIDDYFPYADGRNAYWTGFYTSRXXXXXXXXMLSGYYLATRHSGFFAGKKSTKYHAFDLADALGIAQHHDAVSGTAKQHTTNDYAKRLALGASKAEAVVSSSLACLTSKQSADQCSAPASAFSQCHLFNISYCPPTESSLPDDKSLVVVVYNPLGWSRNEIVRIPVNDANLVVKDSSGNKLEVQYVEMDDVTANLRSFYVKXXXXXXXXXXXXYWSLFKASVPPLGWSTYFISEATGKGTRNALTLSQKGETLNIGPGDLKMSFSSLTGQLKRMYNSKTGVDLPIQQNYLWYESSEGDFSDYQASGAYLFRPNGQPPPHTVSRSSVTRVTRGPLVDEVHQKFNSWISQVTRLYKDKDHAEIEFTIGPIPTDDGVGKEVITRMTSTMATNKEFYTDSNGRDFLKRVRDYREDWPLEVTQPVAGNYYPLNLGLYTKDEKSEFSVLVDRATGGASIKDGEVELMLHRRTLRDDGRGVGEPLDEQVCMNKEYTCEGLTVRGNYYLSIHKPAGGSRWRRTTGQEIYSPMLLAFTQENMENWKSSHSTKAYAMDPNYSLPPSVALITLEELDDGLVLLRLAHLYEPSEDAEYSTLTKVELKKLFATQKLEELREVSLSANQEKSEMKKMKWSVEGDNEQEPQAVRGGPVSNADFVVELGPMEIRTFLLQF
Summary of the method: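 Jack bean α-mannosidase (0.1 U cm−3) was preincubated with compound 1 h at 37 °C. Reaction used 10 mM p-nitrophenyl-α-D-mannopyranoside in 100 mM citrate pH 4.5, 10 min at 37 °C, stopped with 200 mM borate pH 9.8. Read at 420 nm. IC50 and Ki were determined, Ki from Lineweaver–Burk double-reciprocal plots. Mean of five assays.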

[5] = Immunostimulating activity in Swiss albino mouse Splenocytes assessed as increase in ConA-induced cell proliferation at 2.5 uM after 72 hrs by MTT assay; format: functional, Splenocyte; summary of the method: as §2
[6] = Immunostimulating activity in Swiss albino mouse Splenocytes assessed as increase in ConA-induced cell proliferation at 1 uM after 72 hrs by MTT assay; format: functional, Splenocyte; summary of the method: as §2
[7] = test system: Splenocyte; assay: Immunostimulating activity in Swiss albino mouse Splenocytes assessed as increase in ConA-induced cell proliferation upto 2.5 uM after 72 hrs by MTT assay; format: functional, cell-based; summary of the method: as §2
[8] = target: T2, Beta-galactosidase (Bos taurus, UniProt Q58D55); assay: Inhibition of bovine liver beta-galactosidase using 10 mM p-nitrophenyl-beta-D-galactopyranoside as substrate; summary of the method: as §1
T2 sequence (Q58D55 whole entry): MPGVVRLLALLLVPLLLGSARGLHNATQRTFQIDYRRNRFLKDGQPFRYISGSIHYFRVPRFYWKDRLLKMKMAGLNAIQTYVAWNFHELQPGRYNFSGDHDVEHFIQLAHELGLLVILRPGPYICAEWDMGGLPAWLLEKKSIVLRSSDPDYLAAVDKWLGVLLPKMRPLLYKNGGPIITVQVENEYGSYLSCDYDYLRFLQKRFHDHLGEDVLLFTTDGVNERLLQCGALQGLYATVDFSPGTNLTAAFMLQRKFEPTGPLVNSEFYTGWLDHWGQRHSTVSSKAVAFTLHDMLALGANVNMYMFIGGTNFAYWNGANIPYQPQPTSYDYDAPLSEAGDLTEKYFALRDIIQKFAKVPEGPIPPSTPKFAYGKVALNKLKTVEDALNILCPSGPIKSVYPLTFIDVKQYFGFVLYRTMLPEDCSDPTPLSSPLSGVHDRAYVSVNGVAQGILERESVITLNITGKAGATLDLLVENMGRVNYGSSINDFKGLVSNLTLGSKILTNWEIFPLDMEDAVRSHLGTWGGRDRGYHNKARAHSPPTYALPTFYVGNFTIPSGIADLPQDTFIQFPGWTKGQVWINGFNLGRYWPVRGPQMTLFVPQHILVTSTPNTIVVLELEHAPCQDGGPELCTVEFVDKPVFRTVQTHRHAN

[9] = test system: Oryza sativa; assay: Inhibition of rice alpha-glucosidase at 1 mM using 10 mM p-nitrophenyl-alpha-D-glucopyranoside as substrate
Summary of the method: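 Rice α-glucosidase (0.1 U cm−3) was preincubated with compound 1 h at 37 °C. Reaction used 10 mM p-nitrophenyl-α-D-glucopyranoside in 100 mM phosphate pH 6.8, 10 min at 37 °C, stopped with 0.1 M Na2CO3. p-Nitrophenol was read at 420 nm. NI means no 50% inhibition at 1 mM. Ki came from Lineweaver–Burk plots. Average of five assays.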

[10] = Cytotoxicity against Swiss albino mouse Splenocytes assessed as cell proliferation at 0.5 to 5 uM after 72 hrs by MTT assay; format: cell-based; conditions: splenocyte; summary of the method: as §2
[11] = test system: Splenocyte; assay: Immunostimulating activity in Swiss albino mouse Splenocytes assessed as ConA-induced cell proliferation > 5 uM after 72 hrs by MTT assay; format: functional, cell-based
[12] = test system: Splenocyte; assay: Immunostimulating activity in Swiss albino mouse Splenocytes assessed as increase in IL-6 secretion at 2.5 uM by ELISA in presence of 10 uM ConA relative to control; format: functional
Summary of the method: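 Splenocytes (2 × 10^6 cells/well) were stimulated with 10 μM Con A plus compound (2.5 or 5 μM). Supernatant IL-6 was measured by sandwich ELISA: sample 2 h at 37 °C, biotinylated antibody 1 h, streptavidin–HRP, then substrate in the dark. Absorbance was read at 550 nm with 450 nm correction against an IL-6 standard curve. Mean ± SEM, n = 5.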

[13] = Inhibition of bovine liver beta-glucosidase using 10 mM p-nitrophenyl-[…]-D-glucopyranoside as substrate; set-up: species or system Bos taurus
[14] = test system: Splenocyte; assay: Immunostimulating activity in Swiss albino mouse Splenocytes assessed as decrease in ConA-induced IL-4 secretion at 2.5 uM by ELISA; format: functional
Summary of the method: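 Supernatants came from Con A-stimulated splenocytes (2 × 10^6 cells/well) with compound at 2.5 or 5 μM. They were spun 2000g for 5 min and stored at −70 °C. IL-4 was measured by ELISA: sample 2 h at 37 °C, then peroxidase conjugate 1 h, substrate developed in the dark. Absorbance was read at 550 nm with 450 nm correction and quantified from an IL-4 standard curve. n = 5.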

[15] = test system: Splenocyte; assay: Immunostimulating activity in Swiss albino mouse Splenocytes assessed as increase in ConA-induced IFN-gamma secretion at 2.5 uM by ELISA; format: functional, cell-based
Summary of the method: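 IFN-γ was measured by ELISA in supernatants of splenocytes (2 × 10^6 cells/well). Cells were unstimulated, stimulated with Con A (10 μM), or given Con A plus compound (2.5 or 5 μM) for 24 h. Mean ± SEM, n = 5.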

[16] = test system: Aspergillus niger; assay: Inhibition of aspergillus niger alpha-galactosidase at 1 mM using 10 mM p-nitrophenyl-alpha-D-galactopyranoside as substrate
Summary of the method: (§3)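 Galactosidase (0.1 U cm−3) was preincubated with compound 1 h at 37 °C. Reaction used 10 mM p-nitrophenyl-α- or β-D-galactopyranoside in 200 mM sodium acetate, 10 min at 37 °C, stopped with 200 mM borate pH 9.8. Read at 420 nm. NI means no 50% inhibition at 1 mM. Five assays averaged.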

[17] = target: T3, Beta-galactosidase (Bos taurus) (UniProt Q58D55); assay: Inhibition of bovine liver beta-galactosidase at 1 mM using 10 mM p-nitrophenyl-beta-D-galactopyranoside as substrate; summary of the method: as §3
T3 sequence (whole entry): T2 sequence (Q58D55 whole entry)

[18] = target: T4, Alpha-mannosidase (Canavalia ensiformis) (UniProt C0HJB3); assay: Inhibition of jack bean alpha-mannosidase at 1 mM using 10 mM p-nitrophenyl-alpha-D-mannopyranoside as substrate
T4 sequence (whole entry): T1 sequence (C0HJB3 whole entry)
Summary of the method: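 Jack bean α-mannosidase (0.1 U/cm3) was preincubated with inhibitor for 1 h at 37 °C. Substrate was 10 mM p-nitrophenyl α-D-mannopyranoside in 100 mM citrate pH 4.5, reacted 10 min at 37 °C. The reaction was stopped with 200 mM borate pH 9.8 and absorbance read at 420 nm. Ki came from Lineweaver–Burk plots; average of five assays. NI means under 50% inhibition at 1 mM.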

Compound | Activity [7] | inhibition [9] | Activity [10] | Activity [11] | fold change (FC) [12] | pIC50 [13] | pKi [13] | inhibition at 2.5 µM [14] | Activity [15] | other results
O=C1CC[C@]2(CO)[C@@H](O)[C@H](O)[C@@H](O)CN12 | Active | < 50% | Non-toxic | inactive | 12.1 | 4.66 | 4.96 | 57% | Active | pIC50 [1]: 6.38; pKi [1]: 6.48; Activity [2]: 13%; Activity [3]: 103%; pIC50 [4]: 7.25; pKi [4]: 7.46; Activity [5]: 130%; Activity [6]: 80%; pIC50 [8]: 6.10; pKi [8]: 6.70
O=C1CC[C@@]2(COCc3ccccc3)[C@@H](O)[C@H](O)[C@H](O)CN12 | Active | < 50% | Non-toxic | inactive | 4.9 | 3.47 | 3.95 | 40% | Active | inhibition [16]: < 50%; inhibition [17]: < 50%; inhibition [18]: < 50%
